In the assay the target is T1, Aromatase (Homo sapiens, UniProt P11511).
T1 sequence (P11511 whole entry): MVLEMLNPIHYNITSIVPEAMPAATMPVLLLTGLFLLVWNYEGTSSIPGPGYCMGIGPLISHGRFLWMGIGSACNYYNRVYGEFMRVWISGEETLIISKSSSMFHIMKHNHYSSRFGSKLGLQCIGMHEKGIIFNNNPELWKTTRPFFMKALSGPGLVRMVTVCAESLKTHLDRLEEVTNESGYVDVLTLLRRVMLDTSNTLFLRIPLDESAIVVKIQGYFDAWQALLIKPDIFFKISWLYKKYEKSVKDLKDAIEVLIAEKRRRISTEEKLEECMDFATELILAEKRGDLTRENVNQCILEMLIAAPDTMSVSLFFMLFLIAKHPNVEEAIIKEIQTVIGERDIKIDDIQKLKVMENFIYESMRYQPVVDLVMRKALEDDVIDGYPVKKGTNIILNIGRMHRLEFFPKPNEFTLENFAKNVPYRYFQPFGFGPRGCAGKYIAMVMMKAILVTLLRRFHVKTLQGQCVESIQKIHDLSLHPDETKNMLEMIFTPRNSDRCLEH
The experiment in a line: Inhibition of CYP450 aromatase activity in SK-BR-3 cells. The gist of the method: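 Tritium water release assay in intact SK-BR-3 cells. Cells were treated 24 h with compound or 0.1% DMSO vehicle, then the medium was changed and cells were given 100 nM [1β-3H]-androstenedione for 3 h. Protein was precipitated with TCA and the medium chloroform- and charcoal-extracted. Released 3H2O was counted and expressed per million cells (DNA assay). IC50 came from nonlinear regression on five concentrations in triplicate.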

Broadly, the IC50 is the concentration that gives 50% inhibition. A high value points to lower potency. The compound `COc1cc([N+](=O)[O-])ccc1N(C)S(C)(=O)=O` [N-methyl-N-(2-methoxy-4-nitrophenyl)methanesulfonamide] displayed an IC50 above 25 µM.

Take `COc1cc([N+](=O)[O-])ccc1NS(C)(=O)=O` [N-(2-methoxy-4-nitrophenyl)methanesulfonamide]: the IC50 was above 25 µM.

Source of the values: BindingDB's records for doi:10.1021/jm051126f (The Ohio State University, 2006).
